ChEMBL document CHEMBL1127826, “Inhibitors of acyl-CoA:cholesterol acyltransferase (ACAT). 7. Development of a series of substituted N-phenyl-N'-[(1-phenylcyclopentyl)methyl]ureas with enhanced hypocholesterolemic activity” (J Med Chem, 1994)

Experiments:
[1] = Solubility at, 0.1 N HCl; format: physicochemical; settings: read-out: S
[2] = Solubility at, pH 4.0; format: physicochemical; settings: buffer, read-out: S
[3] = Solubility at, pH 7.4; format: physicochemical; settings: buffer, read-out: S
Rattus norvegicus [4] = assay: Compound was evaluated in experiment 2 for Change in total cholesterol at 30 (mg/kg) dose; format: functional
In short: (§1)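 Chronic model in male Sprague-Dawley rats (200-225 g). Rats were fed chow with peanut oil 5.5%, cholesterol 1.5% and cholic acid ad libitum for 2 weeks. Test article was given by gavage once daily (morning) in the second week, as a CMC/Tween aqueous suspension. Blood was taken by cardiac puncture under ether 24 h after the last dose. Plasma total, HDL and nonHDL cholesterol were measured with an Abbott VP analyzer using dextran sulfate precipitation, reported as mg/dL and % change from control. Controls were cholesterol-fed rats and rats switched to chow in week 2.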

Rattus norvegicus [5] = assay: Compound was evaluated in experiment 1 for Change in High density lipoproteins at 0.3 (mg/kg) dose; format: functional; in short: as §1
Rattus norvegicus [6] = assay: Compound was evaluated in experiment 1 for Change in High density lipoproteins at 1.0 (mg/kg) dose; format: functional; in short: as §1
Rattus norvegicus [7] = assay: Compound was evaluated in experiment 1 for Change in total cholesterol at 0.3 (mg/kg) dose; format: functional; in short: as §1
Rattus norvegicus [8] = assay: Compound was evaluated in experiment 1 for Change in total cholesterol at 1.0 (mg/kg) dose; format: functional; in short: as §1
Rattus norvegicus [9] = assay: Compound was evaluated in experiment 1 for Change in total cholesterol at 10 (mg/kg) dose; format: functional; in short: as §1
Rattus norvegicus [10] = assay: Compound was evaluated in experiment 1 for Change in total cholesterol at 3.0 (mg/kg) dose; format: functional; in short: as §1
Rattus norvegicus [11] = species on record: Rattus norvegicus; assay: Percent change in total cholesterol in peanut oil (5.5%)-, cholic acid (0.3%)-, Cholesterol (1.5%)-fed rats after a single dose.; format: functional
In short: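 Male Sprague-Dawley rats (200-225 g), n=5-7/group, given a single oral dose at 4 p.m. as a suspension in 1.5% CMC/0.2% Tween-20 in water (50 mg/kg); controls received vehicle alone. The rats then had free access to chow with peanut oil, cholesterol and cholic acid. At 8 a.m. next day they were bled by cardiac puncture under ether, and serum total cholesterol was measured as % change versus controls (unpaired two-tailed t-test).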

Rattus norvegicus [12] = assay: Compound was evaluated in experiment 1 for Change in High density lipoproteins at 10 (mg/kg) dose; format: functional; in short: as §1
Rattus norvegicus [13] = assay: Compound was evaluated in experiment 1 for Change in High density lipoproteins at 3.0 (mg/kg) dose; format: functional; in short: as §1
Rattus norvegicus [14] = assay: Compound was evaluated in experiment 2 for Change in High density lipoproteins at 30 (mg/kg) dose; format: functional; in short: as §1
Rattus norvegicus [15] = assay: Compound was evaluated in experiment 1 for change in non High density lipoprotein at the doses at 0.3 (mg/kg) dose; format: functional; in short: as §1
Rattus norvegicus [16] = assay: Compound was evaluated in experiment 1 for change in non High density lipoprotein at the doses at 10 (mg/kg) dose; format: functional; in short: as §1
Rattus norvegicus [17] = assay: Compound was evaluated in experiment 1 for change in non High density lipoprotein at the doses at 3.0 (mg/kg) dose; format: functional; in short: as §1
Rattus norvegicus [18] = assay: Compound was evaluated in experiment 1 for change in non High density lipoprotein at the doses at 1.0 (mg/kg) dose; format: functional; in short: as §1
Rattus norvegicus [19] = assay: Compound was evaluated in experiment 2 for change in non High density lipoprotein at the doses at 30 (mg/kg) dose; format: functional
In short: (§2)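 Male Sprague-Dawley rats (200-225 g) were fed chow with peanut oil (5.5%), cholesterol (1.5%) and cholic acid (0.5%) ad libitum for 2 weeks. During week 2 they were gavaged daily each morning with compound in aqueous CMC/Tween suspension. Controls were fed the cholesterol diet for 2 weeks, or switched to chow for week 2. Rats were bled by cardiac puncture under ether 24 h post-dose. Plasma HDL-C was measured after dextran sulfate precipitation, along with nonHDL-C. Values are given in mg/dL and as % change from control.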

Rattus norvegicus [20] = assay: Compound was evaluated in experiment 1 for High density lipoproteins at 0.3 (mg/kg) dose; format: functional; in short: as §1
Rattus norvegicus [21] = assay: Compound was evaluated in experiment 1 for High density lipoproteins at 1.0 (mg/kg) dose; format: functional; in short: as §1
Rattus norvegicus [22] = assay: Compound was evaluated in experiment 1 for High density lipoproteins at 10 (mg/kg) dose; format: functional; in short: as §1
Rattus norvegicus [23] = assay: Compound was evaluated in experiment 1 for High density lipoproteins at 3.0 (mg/kg) dose; format: functional; in short: as §1
Rattus norvegicus [24] = assay: Compound was evaluated in experiment 2 for High density lipoproteins at 30 (mg/kg) dose; format: functional; in short: as §1
Rattus norvegicus [25] = assay: Compound was evaluated in experiment 2 for Total cholesterol at 30 (mg/kg) dose; format: functional; in short: as §1
Rattus norvegicus [26] = assay: Compound was evaluated in experiment 1 for non High density lipoproteins at 0.3 (mg/kg) dose; format: functional; in short: as §1
Rattus norvegicus [27] = assay: Compound was evaluated in experiment 1 for non High density lipoproteins at 1.0 (mg/kg) dose; format: functional; in short: as §1
Rattus norvegicus [28] = assay: Compound was evaluated in experiment 1 for non High density lipoproteins at 10 (mg/kg) dose; format: functional; in short: as §1
Rattus norvegicus [29] = assay: Compound was evaluated in experiment 1 for non High density lipoproteins at 3.0(mg/kg) dose; format: functional; in short: as §1
Rattus norvegicus [30] = assay: Compound was evaluated in experiment 2 for non High density lipoproteins at 30 (mg/kg) dose; format: functional; in short: as §2
Rattus norvegicus [31] = assay: Compound was evaluated in experiment 1 for Total cholesterol at 0.3 (mg/kg) dose; format: functional; set-up: unit not given beside the values; in short: as §1
Rattus norvegicus [32] = assay: Compound was evaluated in experiment 1 for Total cholesterol at 1.0 (mg/kg) dose; format: functional; set-up: unit not given beside the values; in short: as §1
Rattus norvegicus [33] = assay: Compound was evaluated in experiment 1 for Total cholesterol at 10 (mg/kg) dose; format: functional; set-up: unit not given beside the values; in short: as §1
Rattus norvegicus [34] = assay: Compound was evaluated in experiment 1 for Total cholesterol at 3.0 (mg/kg) dose; format: functional; set-up: unit not given beside the values; in short: as §1
[35] = target: T1, Acyl-CoA:cholesterol acyltransferase (Oryctolagus cuniculus, UniProt Q95214); assay: Tested for in vitro inhibition against Acyl coenzyme A:cholesterol acyltransferase of intestinal microsomes in cholesterol-fed rabbits; set-up: species or system Microsome
T1 sequence (Q95214 whole entry): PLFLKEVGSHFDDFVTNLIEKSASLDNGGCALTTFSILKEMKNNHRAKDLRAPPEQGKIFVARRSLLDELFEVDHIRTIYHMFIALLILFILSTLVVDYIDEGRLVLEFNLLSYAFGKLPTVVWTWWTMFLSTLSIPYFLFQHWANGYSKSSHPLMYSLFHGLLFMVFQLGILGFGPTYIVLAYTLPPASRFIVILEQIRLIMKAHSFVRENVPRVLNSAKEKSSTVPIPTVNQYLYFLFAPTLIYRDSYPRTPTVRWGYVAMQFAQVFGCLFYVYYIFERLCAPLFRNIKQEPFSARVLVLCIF
In short: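 Microsomes were prepared from intestine of cholesterol-fed rabbits. ACAT activity was measured using [1-14C]oleoyl-CoA as substrate. Each determination was run in triplicate.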

[36] = Compound was evaluated for the distribution coefficient at pH 7.4; format: physicochemical; settings: octanol/water, read-out: logD
Rattus norvegicus [37] = assay: Compound was evaluated for the percentage change in total cholesterol in peanut oil (5.5%)-cholic acid (0.3%)-cholesterol (1.5%)-fed rats at 30 mg/kg; format: functional

| SMILES | Change HDL -C (Rattus norvegicus [5]) [%] | Change HDL -C (Rattus norvegicus [6]) [%] | Change TC (Rattus norvegicus [7]) [%] | Change TC (Rattus norvegicus [8]) [%] | Change TC (Rattus norvegicus [9]) [%] | Change TC (Rattus norvegicus [10]) [%] | Delta TC (Rattus norvegicus [11]) [%] | Change HDL -C (Rattus norvegicus [12]) [%] | Change HDL -C (Rattus norvegicus [13]) [%] | Change non HDL-C (Rattus norvegicus [15]) [%] | Change non HDL-C (Rattus norvegicus [16]) [%] | Change non HDL-C (Rattus norvegicus [17]) [%] | Change non HDL-C (Rattus norvegicus [18]) [%] | HDL-C (Rattus norvegicus [20]) | HDL-C (Rattus norvegicus [21]) | HDL-C (Rattus norvegicus [22]) | HDL-C (Rattus norvegicus [23]) | Non-HDL-C (Rattus norvegicus [26]) | Non-HDL-C (Rattus norvegicus [27]) | Non-HDL-C (Rattus norvegicus [28]) | further results |
| --- | --- | --- | --- | --- | --- | --- | --- | --- | --- | --- | --- | --- | --- | --- | --- | --- | --- | --- | --- | --- | --- |
| CC(C)c1cccc(C(C)C)c1NC(=O)NCC1(c2ccc(N(C)C)cc2)CCCC1.Cl [NEVANIMIBE HYDROCHLORIDE] | 44 | 32 | -20 | -29 | -64 | -20 | -77 | 167 | 38 | -22 | -72 | -23 | -32 | 17 | 15 | 31 | 16 | 235 | 206 | 84 | solubility [1]: 6400 µg/mL; solubility [2]: 1330 µg/mL; solubility [3]: < 50 µg/mL; Change TC (Rattus norvegicus [4]): -69%; Change HDL -C (Rattus norvegicus [14]): 177%; Change non HDL-C (Rattus norvegicus [19]): -80%; HDL-C (Rattus norvegicus [24]): 36; TC (Rattus norvegicus [25]): 91; Non-HDL-C (Rattus norvegicus [29]): 235; Non-HDL-C (Rattus norvegicus [30]): 56; TC (Rattus norvegicus [31]): 252; TC (Rattus norvegicus [32]): 222; TC (Rattus norvegicus [33]): 115; TC (Rattus norvegicus [34]): 251 |
| CCCCN(CCCC)Cc1cccc(C2(CNC(=O)Nc3c(C(C)C)cccc3C(C)C)CCCC2)c1 | 16 | -16 | -14 | -12 | -4 | -34 | -25 | -21 | 8 | -15 | -3 | -36 | -12 | 12 | 10 | 9 | 12 | 258 | 266 | 293 | IC50 [35]: 16 nM; logD [36]: 6.05; Delta TC (Rattus norvegicus [37]): -63%; Non-HDL-C (Rattus norvegicus [29]): 194; TC (Rattus norvegicus [31]): 271; TC (Rattus norvegicus [32]): 276; TC (Rattus norvegicus [33]): 302; TC (Rattus norvegicus [34]): 206 |
